These results are taken from ChEMBL document CHEMBL3351841, “Differential modes of peptide binding onto replicative sliding clamps from various bacterial origins” (J Med Chem, 2014).

Usually IC50 stands for the point on the concentration scale where inhibition reaches its midpoint. The term Kd denotes the free concentration of one partner at which half of the binding sites on the other are occupied at equilibrium, for simple one-to-one binding. Lower therefore signals a tighter complex.

Where a SMILES comes first, the peptide text is derived from it. [ ]: non-standard residue; d: D form. Phe(3,4-Cl2) = N[C@@H](Cc1ccc(Cl)c(Cl)c1)C(=O)O; Cha = N[C@@H](CC1CCCCC1)C(=O)O

A short description of test [1]: Binding affinity to Bacillus subtilis DNA sliding clamp protein expressed in Escherichia coli BL21(DE3) pLys by SPR assay. Put shortly: (§1)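 Competition SPR at 25 °C in Hepes 10 mM pH 7.4, 0.15 M NaCl, 3 mM EDTA. Clamp (0.25 μM) was preincubated with challenger peptide (1.5 nM to 100 μM), then injected over a chip carrying immobilized P1 peptide (Pol IV C-terminal heptamer). IC50 was taken from inhibition of clamp/P1 binding.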

Test [2] can be described thus: Binding affinity to Staphylococcus aureus DNA sliding clamp protein expressed in Escherichia coli BL21(DE3) pLys at 30 degC by ITC assay. The procedure, abridged: (§2)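 ITC at 30 °C. Peptide (200–600 μM) was injected stepwise (2 μL) into clamp solution (20–60 μM), with peptide/SC ratio 10, in Hepes 10 mM pH 7.4, NaCl 0.15 M, EDTA 3 mM. Peptide-into-buffer controls were subtracted, and N, KD, ΔH and ΔS were derived. Performed at least twice.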

Test [3] in a line: Binding affinity to Pseudomonas aeruginosa DNA sliding clamp protein expressed in Escherichia coli BL21(DE3) pLys at 30 degC by ITC assay. Put shortly:
as §2
(ITC needs no label: the signal is the heat of the interaction.)

The nature of test [4]: Binding affinity to Bacillus subtilis DNA sliding clamp protein expressed in Escherichia coli BL21(DE3) pLys at 30 degC by ITC assay. The procedure, abridged: as §2
Test [5] is described as follows: Binding affinity to Escherichia coli DNA sliding clamp protein expressed in Escherichia coli BL21(DE3) pLys at 25 degC by ITC assay. Put shortly:
(§3)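 iTC200 calorimetry at 25 °C. Peptide (200–600 μM) was titrated in 2 μL injections into clamp (20–60 μM), with peptide/SC ratio 10, in 10 mM Hepes pH 7.4, 0.15 M NaCl, 3 mM EDTA. Data were corrected against peptide-into-buffer controls and fit for N, KD, ΔH and ΔS. At least two experiments.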

Test [6] can be described thus: Binding affinity to Escherichia coli DNA sliding clamp protein expressed in Escherichia coli BL21(DE3) pLys by SPR assay. Put shortly:
as §1

The nature of test [7]: Binding affinity to Staphylococcus aureus DNA sliding clamp protein expressed in Escherichia coli BL21(DE3) pLys by SPR assay. Put shortly:
as §1
(In general: SPR reads the build-up and loss of mass on a sensor chip optically.)

Test [8] can be described thus: Binding affinity to Escherichia coli DNA sliding clamp protein expressed in Escherichia coli BL21(DE3) pLys at 30 degC by ITC assay. Put shortly: as §2
The nature of test [9]: Binding affinity to Bacillus subtilis DNA sliding clamp protein expressed in Escherichia coli BL21(DE3) pLys at 25 degC by ITC assay. The procedure, abridged:
as §3

Test [10] can be described thus: Binding affinity to Pseudomonas aeruginosa DNA sliding clamp protein expressed in Escherichia coli BL21(DE3) pLys by SPR assay. The procedure, abridged:
as §1

Test [11] in a line: Binding affinity to Mycobacterium tuberculosis DNA sliding clamp protein expressed in Escherichia coli BL21(DE3) pLys at 25 degC by ITC assay. Put shortly:
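ITC at 25 °C. Peptide (200−600 μM) titrated in 2 μL injections into clamp (20−60 μM) at a peptide/clamp ratio of 10, in 10 mM Hepes pH 7.4, 0.15 M NaCl, 3 mM EDTA. Corrected using peptide-into-buffer controls. N, KD, ΔH and ΔS fitted; at least two experiments.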

The nature of test [12]: Binding affinity to Mycobacterium tuberculosis DNA sliding clamp protein expressed in Escherichia coli BL21(DE3) pLys by SPR assay. The procedure, abridged:
(§4)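 SPR competition at 25 °C in Hepes 10 mM pH 7.4, 0.15 M NaCl, 3 mM EDTA. Clamp (0.25 μM) preincubated with challenger peptide (1.5 nM to 100 μM), then injected over a chip loaded with P1 peptide. IC50 taken from inhibition of clamp/P1 binding; at least three independent experiments.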

A short description of test [13]: Binding affinity to Pseudomonas aeruginosa DNA sliding clamp protein expressed in Escherichia coli BL21(DE3) pLys at 25 degC by ITC assay. The procedure, abridged:
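His-tagged P. aeruginosa (PAO1) dnaN clamp from pET-15b, IPTG 0.1 mM at 28 °C overnight; Ni-NTA then MonoQ purified, ultracentrifuged. Peptide (200–600 μM) titrated in 2 μL injections into clamp (20–60 μM), peptide/clamp ratio 10, in 10 mM Hepes pH 7.4, 0.15 M NaCl, 3 mM EDTA. Heat of peptide into buffer subtracted; KD, N, ΔH, ΔS fitted; at least two runs.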

Test [14] in a line: Binding affinity to Bacillus subtilis DNA sliding clamp protein expressed in Escherichia coli BL21(DE3) pLys at 25 degC by SPR assay. Put shortly:
as §1

Test [15] can be described thus: Binding affinity to Staphylococcus aureus DNA sliding clamp protein expressed in Escherichia coli BL21(DE3) pLys at 25 degC by SPR assay. The procedure, abridged:
as §1

The subject of another test is Escherichia coli. The test can be described thus: Binding affinity to Escherichia coli DNA sliding clamp protein expressed in Escherichia coli BL21(DE3) pLys assessed as association constant at 25 degC by SPR assay. Put shortly:
(§5)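 Biacore SPR at 25 °C in 10 mM Hepes pH 7.4, 0.15 M NaCl, 3 mM EDTA. The E. coli Pol IV C-terminal heptamer (P1) was immobilized, and the clamp (Ni-NTA then MonoQ purified) was injected at 0.125–2 μM at 50 μL/min. After background subtraction, data were fit to a 1:1 Langmuir model to give KA.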

The next test has as its system Pseudomonas aeruginosa. The test can be described thus: Binding affinity to Pseudomonas aeruginosa DNA sliding clamp protein expressed in Escherichia coli BL21(DE3) pLys assessed as association constant at 25 degC by SPR assay. The procedure, abridged:
as §5

Test [16] is described as follows: Binding affinity to Mycobacterium tuberculosis DNA sliding clamp protein expressed in Escherichia coli BL21(DE3) pLys at 25 degC by SPR assay. Put shortly: as §4
Test [17] in a line: Binding affinity to Pseudomonas aeruginosa DNA sliding clamp protein expressed in Escherichia coli BL21(DE3) pLys at 25 degC by SPR assay. Put shortly:
as §1

Test [18] is described as follows: Binding affinity to Escherichia coli DNA sliding clamp protein expressed in Escherichia coli BL21(DE3) pLys at 25 degC by SPR assay. Put shortly:
as §1

Test [19] deals with Mycobacterium tuberculosis. Description: Binding affinity to Mycobacterium tuberculosis DNA sliding clamp protein expressed in Escherichia coli BL21(DE3) pLys assessed as association constant at 25 degC by SPR assay. Put shortly:
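Direct SPR binding at 25 °C in 10 mM Hepes pH 7.4, 0.15 M NaCl, 3 mM EDTA. Ni-NTA/MonoQ-purified clamp (0.125−2 μM) injected at 50 μL/min over immobilized P1, the E. coli Pol IV C-terminal heptamer. Background subtracted; 1:1 Langmuir fit gives KA.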

For a further test, the system named is Staphylococcus aureus. Description: Binding affinity to Staphylococcus aureus DNA sliding clamp protein expressed in Escherichia coli BL21(DE3) pLys assessed as association constant at 25 degC by SPR assay. Put shortly: as §5
The next test has as its system Bacillus subtilis. Description: Binding affinity to Bacillus subtilis DNA sliding clamp protein expressed in Escherichia coli BL21(DE3) pLys assessed as association constant at 25 degC by SPR assay. The procedure, abridged:
as §5

Turning to `CC(=O)N[C@@H](CCC(N)=O)C(=O)N[C@@H](CC1CCCCC1)C(=O)N[C@@H](CC(=O)O)C(=O)N[C@@H](CC(C)C)C(=O)N[C@@H](Cc1ccccc1)C(=O)O` (Ac-Q[Cha]DLF-OH), the concentration for half-maximal inhibition (IC50) in test [1] (read-out: IC50) turned out to be 2100 nM; in test [6] it was 170 nM; in [7] (read-out: IC50), 1540 nM. Also, the Kd is 29000 nM in test [2]; 640 nM in test [3]; 8200 nM in test [4]; 230 nM in test [5]; 1000 nM in test [8]; 12300 nM in test [9].

For the compound `CC(=O)N[C@@H](CCC(N)=O)C(=O)N[C@@H](CC1CCCCC1)C(=O)N[C@@H](CC(=O)O)C(=O)N[C@@H](CC(C)C)C(=O)N[C@@H](Cc1ccc(Cl)c(Cl)c1)C(=O)O` (Ac-Q[Cha]DL[Phe(3,4-Cl2)]-OH), the IC50 in test [10] was 140 nM; in test [1], “Not Active”; in test [6], 80 nM; in test [7], “Not Active”; in test [12] it was 850 nM. In addition, the Kd in [11] was determined as 750 nM; in test [5], 50 nM; in [13] it was 99 nM.

For H-RQLVLGL-OH, the Kd came out at 290 nM in [14]; 250 nM in test [15]; 240 nM in test [16]; 580 nM in test [17]; 230 nM in test [18]. The KA in the test with Escherichia coli is 4.2 ×10⁶ /M; with Pseudomonas aeruginosa, 1.7 ×10⁶ /M; in test [19], 4.6 ×10⁶ /M; in the test on Staphylococcus aureus, 4.1 ×10⁶ /M; with Bacillus subtilis it was 3.5 ×10⁶ /M.
